From ChEMBL document CHEMBL1139506, “Effect on K(ATP) channel activation properties and tissue selectivity of the nature of the substituent in the 7- and the 3-position of 4H-1,2,4-benzothiadiazine 1,1-dioxides” (J Med Chem, 2005)
One block for each compound: values may come before it.

Tests used:
[1] = Ionization constant was determined; type: physicochemical
Method in brief: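 Ionization constant found by UV spectroscopy in aqueous buffers spanning pH 5 to 12; pKa calculated with the Debye-Hückel equation at the absorbance maximum of the basic form.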

Rattus norvegicus [2] = species on record: Rattus norvegicus; experiment: Concentration required for relaxation of the 30 mM KCl-induced contraction of rat aortic rings (n=4); type: functional; conditions: Aorta, read-out: ED50 (the source's name)
Method in brief: (§1)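 Endothelium-denuded transverse aortic rings (3-4 mm) from fed Wistar rats (180-200 g); isometric tension by force transducer. After 60 min equilibration, contracted with 30 mM KCl; at stable tension, drug added cumulatively until maximal relaxation or up to 0.3 mM. Relaxation expressed as % of KCl contraction; ED50 (50% inhibition of KCl plateau) from dose curves; mean ± SEM (n).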

Rattus norvegicus [3] = species on record: Rattus norvegicus; experiment: Effect on insulin secretion from rat pancreatic islets at 10 uM concentration (n=37); type: functional
Rattus norvegicus [4] = species on record: Rattus norvegicus; experiment: Effect on insulin secretion from rat pancreatic islets at 50 uM concentration (n=14); type: functional
Method in brief: (§2)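 Islets isolated by collagenase from fed Wistar rats (180-220 g); groups of 10 preincubated 30 min, 37 °C, in bicarbonate salt medium with 2.8 mM glucose, 0.5% dialyzed albumin, O2/CO2 95:5. Then incubated 90 min, 37 °C, with 16.7 mM glucose plus drug. Insulin measured by radioimmunoassay against rat insulin standard; expressed as % of drug-free 16.7 mM glucose control; mean ± SEM (n).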

Rattus norvegicus [5] = species on record: Rattus norvegicus; experiment: ED50/IC50 ratio was determined; type: functional
Rattus norvegicus [6] = species on record: Rattus norvegicus; experiment: Concentration giving 50% relaxation of the 30 mM KCl-induced contraction of rat aortic rings (n=6); type: functional; conditions: Aorta, read-out: ED50 (the source's name); method in brief: as §1
Rattus norvegicus [7] = species on record: Rattus norvegicus; experiment: Concentration required for 50% inhibition of insulin release in rat pancreatic B-cells; type: functional, cell-based
Rattus norvegicus [8] = species on record: Rattus norvegicus; experiment: Effect on insulin secretion from rat pancreatic islets at 10 uM concentration (n=15); type: functional; method in brief: as §2
Rattus norvegicus [9] = species on record: Rattus norvegicus; experiment: Effect on insulin secretion from rat pancreatic islets at 50 uM concentration (n=12); type: functional; method in brief: as §2
Rattus norvegicus [10] = species on record: Rattus norvegicus; experiment: Effect on insulin secretion from rat pancreatic islets at 1 uM concentration (n=14); type: functional; method in brief: as §2
Rattus norvegicus [11] = species on record: Rattus norvegicus; experiment: Effect on insulin secretion from rat pancreatic islets at 10 uM concentration (n=16); type: functional; method in brief: as §2
Rattus norvegicus [12] = species on record: Rattus norvegicus; experiment: Concentration giving 50% relaxation of the 30 mM KCl-induced contraction of rat aortic rings (n=10); type: functional; conditions: Aorta, read-out: ED50 (the source's name); method in brief: as §1
Rattus norvegicus [13] = species on record: Rattus norvegicus; experiment: Effect on insulin secretion from rat pancreatic islets at 10 uM concentration (n=23); type: functional; method in brief: as §2
Rattus norvegicus [14] = species on record: Rattus norvegicus; experiment: Effect on insulin secretion from rat pancreatic islets at 1 uM concentration (n=22); type: functional; method in brief: as §2
Rattus norvegicus [15] = species on record: Rattus norvegicus; experiment: Effect on insulin secretion from rat pancreatic islets at 10 uM concentration (n=24); type: functional; method in brief: as §2
Rattus norvegicus [16] = species on record: Rattus norvegicus; experiment: Effect on insulin secretion from rat pancreatic islets at 50 uM concentration (n=16); type: functional; method in brief: as §2
Rattus norvegicus [17] = species on record: Rattus norvegicus; experiment: Effect on insulin secretion from rat pancreatic islets at 50 uM concentration (n=13); type: functional; method in brief: as §2
Rattus norvegicus [18] = species on record: Rattus norvegicus; experiment: Concentration required for relaxation of the 30 mM KCl-induced contraction of rat aortic rings; Precipitate; type: functional; conditions: Aorta; method in brief: as §1
Rattus norvegicus [19] = species on record: Rattus norvegicus; experiment: Effect on insulin secretion from rat pancreatic islets at 1 uM concentration (n=16); type: functional; method in brief: as §2
Rattus norvegicus [20] = species on record: Rattus norvegicus; experiment: Effect on insulin secretion from rat pancreatic islets at 50 uM concentration (n=15); type: functional; method in brief: as §2
Rattus norvegicus [21] = species on record: Rattus norvegicus; experiment: Effect on insulin secretion from rat pancreatic islets at 10 uM concentration (n=14); type: functional; method in brief: as §2
Rattus norvegicus [22] = species on record: Rattus norvegicus; experiment: Concentration giving 50% relaxation of the 30 mM KCl-induced contraction of rat aortic rings (n=11); conditions: Aorta, read-out: ED50
Rattus norvegicus [23] = species on record: Rattus norvegicus; experiment: Effect on insulin secretion from rat pancreatic islets at 1 uM concentration (n=15); type: functional; method in brief: as §2
Rattus norvegicus [24] = species on record: Rattus norvegicus; experiment: Effect on insulin secretion from rat pancreatic islets at 50 uM concentration (n=18); type: functional; method in brief: as §2

SMILES: COc1ccc2c(c1)S(=O)(=O)NC(NC1CCC1)=N2
Ratio (Rattus norvegicus [5]): 72 | EC50 (Rattus norvegicus [6]): 157 µM | IC50 (Rattus norvegicus [7]): 2.2 µM | Residual insulin release (Rattus norvegicus [8]): 14.1% | Residual insulin release (Rattus norvegicus [9]): 4% | Residual insulin release (Rattus norvegicus [10]): 71.3%

SMILES: CCC(C)NC1=NS(=O)(=O)c2cc(C)ccc2N1 (stereo not given)
Ratio (Rattus norvegicus [5]): 1.4 | EC50 (Rattus norvegicus [12]): 15.5 µM | IC50 (Rattus norvegicus [7]): 11.2 µM | Residual insulin release (Rattus norvegicus [13]): 50.7% | Residual insulin release (Rattus norvegicus [14]): 93.6%

SMILES: CCOc1ccc2c(c1)S(=O)(=O)NC(NC1CCC1)=N2
EC50 (Rattus norvegicus [2]): > 300 µM | Residual insulin release (Rattus norvegicus [11]): 84.9%

SMILES: CC(C)NC1=NS(=O)(=O)c2cc(C(=O)O)ccc2N1
EC50 (Rattus norvegicus [2]): > 300 µM | Residual insulin release (Rattus norvegicus [13]): 96.6% | Residual insulin release (Rattus norvegicus [16]): 98.6%

SMILES: CCC(C)NC1=NS(=O)(=O)c2ccccc2N1 (stereo not given)
ED50 (Rattus norvegicus [18]): Precipitate | Residual insulin release (Rattus norvegicus [11]): 42.7% | Residual insulin release (Rattus norvegicus [19]): 90.4%

SMILES: CCCNC1=NS(=O)(=O)c2cc(C(=O)O)ccc2N1
EC50 (Rattus norvegicus [2]): > 300 µM | Residual insulin release (Rattus norvegicus [8]): 97.6% | Residual insulin release (Rattus norvegicus [20]): 95.3%

SMILES: CCCNC1=NS(=O)(=O)c2cc(OC)ccc2N1
Ratio (Rattus norvegicus [5]): >34 | EC50 (Rattus norvegicus [2]): > 300 µM | IC50 (Rattus norvegicus [7]): 8.9 µM | Residual insulin release (Rattus norvegicus [21]): 47.4% | Residual insulin release (Rattus norvegicus [9]): 6.3% | Residual insulin release (Rattus norvegicus [19]): 101.7%

SMILES: CCC(C)NC1=NS(=O)(=O)c2cc(C(=O)O)ccc2N1 (stereo not given)
EC50 (Rattus norvegicus [2]): > 300 µM | Residual insulin release (Rattus norvegicus [13]): 93% | Residual insulin release (Rattus norvegicus [16]): 91.2%

SMILES: CC(C)NC1=NS(=O)(=O)c2cc(N)ccc2N1
pKa [1]: 10.5 | EC50 (Rattus norvegicus [2]): > 300 µM | Residual insulin release (Rattus norvegicus [20]): 85.8%

SMILES: CC1=Nc2ccc(Cl)cc2S(=O)(=O)N1 [DIAZOXIDE]
Ratio (Rattus norvegicus [5]): 1 | EC50 (Rattus norvegicus [22]): 22.4 µM | IC50 (Rattus norvegicus [7]): 22.6 µM | Residual insulin release (Rattus norvegicus [11]): 73.9% | Residual insulin release (Rattus norvegicus [16]): 26.7% | Residual insulin release (Rattus norvegicus [23]): 87.5%

Second part, led by results:

pKa [1]: 7.91 | EC50 (Rattus norvegicus [2]): 23.1 µM
SMILES: CC(C)NC1=NS(=O)(=O)c2cc([N+](=O)[O-])ccc2N1
Residual insulin release (Rattus norvegicus [3]): 64% | Residual insulin release (Rattus norvegicus [4]): 4.8%

EC50 (Rattus norvegicus [2]): 20.1 µM
SMILES: CCCCCc1ccc2c(c1)S(=O)(=O)NC(NC(C)C)=N2
Residual insulin release (Rattus norvegicus [11]): 106%

EC50 (Rattus norvegicus [2]): > 300 µM
SMILES: CCNC1=NS(=O)(=O)c2cc(S(C)(=O)=O)ccc2N1
Residual insulin release (Rattus norvegicus [11]): 91.6%

EC50 (Rattus norvegicus [2]): 6.6 µM
SMILES: CCCCCc1ccc2c(c1)S(=O)(=O)NC(NCC)=N2
Residual insulin release (Rattus norvegicus [11]): 104%

EC50 (Rattus norvegicus [2]): 162 µM
SMILES: CCNC1=NS(=O)(=O)c2cc(OCC)ccc2N1
Residual insulin release (Rattus norvegicus [15]): 75%

pKa [1]: 9.8 | EC50 (Rattus norvegicus [2]): > 300 µM
SMILES: CC(=O)Nc1ccc2c(c1)S(=O)(=O)N=C(NC(C)C)N2
Residual insulin release (Rattus norvegicus [16]): 89.3%

EC50 (Rattus norvegicus [2]): 13.8 µM
SMILES: O=[N+]([O-])c1ccc2c(c1)S(=O)(=O)NC(NC1CCC1)=N2
Residual insulin release (Rattus norvegicus [17]): 59.6%

EC50 (Rattus norvegicus [2]): 175 µM
SMILES: CC(C)NC1=NS(=O)(=O)c2cc(C(N)=O)ccc2N1
Residual insulin release (Rattus norvegicus [13]): 76.6%

EC50 (Rattus norvegicus [2]): 2.8 µM
SMILES: CC(C)C(C)NC1=NS(=O)(=O)c2cc([N+](=O)[O-])ccc2N1 (stereo not given)
Residual insulin release (Rattus norvegicus [16]): 90.4%

EC50 (Rattus norvegicus [2]): 6.1 µM
SMILES: CCC(C)NC1=NS(=O)(=O)c2cc([N+](=O)[O-])ccc2N1 (stereo not given)
Residual insulin release (Rattus norvegicus [24]): 63.3%

EC50 (Rattus norvegicus [2]): 126 µM
SMILES: CCC(C)NC1=NS(=O)(=O)c2cc(S(C)(=O)=O)ccc2N1 (stereo not given)
Residual insulin release (Rattus norvegicus [11]): 97.2%
